Measurements reported in ChEMBL document CHEMBL3351454, “Design, synthesis, antimicrobial evaluation and molecular docking studies of some new thiophene, pyrazole and pyridone derivatives bearing sulfisoxazole moiety” (2014).
In brackets after ≈: the same amount, converted by molar mass. Activity calls are given as the source filed them. No cut-off for these calls is given here.

How the values were obtained:
Type in all cases: functional
[1] = system: Klebsiella pneumoniae; assay: Antimicrobial activity against Klebsiella pneumoniae RCMB 010093 assessed as absence of turbidity after 24 hrs
In short: (§1)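 Broth microdilution in Müller–Hinton broth. DMF stocks at 1000 µg/mL were diluted in broth to give twofold serial dilutions over 500–0.007 µg/mL. Bacterial inoculum was about 10^6 CFU/mL in 96-well plates, sealed and incubated at 37 °C for 24 h in a humid chamber. MIC was taken as the lowest concentration with no visible turbidity. DMF and uninoculated-medium controls were included. Only compounds giving zones >10 mm were tested.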

[2] = system: Escherichia coli; assay: Antimicrobial activity against Escherichia coli RCMB 010052 assessed as absence of turbidity after 24 hrs; in short: as §1
[3] = system: Proteus vulgaris; assay: Antimicrobial activity against Proteus vulgaris RCMB 010085 assessed as absence of turbidity after 24 hrs; in short: as §1
[4] = system: Proteus vulgaris; assay: Antimicrobial activity against Proteus vulgaris RCMB 010085 assessed as inhibition zone at 5 mg/ml after 24 hrs; conditions: for zone of inhibition at 5000 µg/mL: RCMB 010085, 24 h, read-out: IZ
In short: (§2)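 Agar diffusion on nutrient agar seeded with 10^6 CFU/mL bacteria. Filter-paper disks were loaded with 100 µL of a 5 mg/mL compound solution in DMF, with a DMF-only control. Incubation was 37 °C for 24 h. Inhibition zone in mm (mean ± SD, triplicate plates) was measured beyond the 6 mm diameter.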

[5] = system: Klebsiella pneumoniae; assay: Antimicrobial activity against Klebsiella pneumoniae RCMB 010093 assessed as inhibition zone at 5 mg/ml after 24 hrs; conditions: for zone of inhibition at 5000 µg/mL: RCMB 010093, 24 h, read-out: IZ; in short: as §2
[6] = system: Syncephalastrum racemosum; assay: Antifungal activity against Syncephalastrum racemosum RCMB 05922 assessed as inhibition zone at 5 mg/ml after 48 hrs; conditions: RCMB 05922, 48 h, read-out: IZ
[7] = system: Streptococcus pneumoniae; assay: Antimicrobial activity against Streptococcus pneumoniae RCMB 010010 assessed as inhibition zone at 5 mg/ml after 24 hrs; conditions: RCMB 010010, 24 h, read-out: IZ; in short: as §2
[8] = system: Staphylococcus epidermidis; assay: Antimicrobial activity against Staphylococcus epidermidis RCMB 010024 assessed as absence of turbidity after 24 hrs; conditions: RCMB 010024, 24 h; in short: as §1
[9] = system: Bacillus subtilis; assay: Antimicrobial activity against Bacillis subtilis RCMB 010067 assessed as absence of turbidity after 24 hrs; conditions: RCMB 010067, 24 h; in short: as §1
[10] = system: Aspergillus fumigatus; assay: Antifungal activity against Aspergillus fumigatus RCMB 02568 assessed as absence of turbidity after 48 hrs; conditions: RCMB 02568, 48 h
In short: as §1, with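 “Sabouraud liquid medium.” for “Müller–Hinton broth.”, “Fungal” for “Bacterial”, “10^4” for “10^6”, “25” for “37”, “48” for “24”, “included.” for “included. Only compounds giving zones >10 mm were tested.”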

[11] = system: Bacillus subtilis; assay: Antimicrobial activity against Bacillis subtilis RCMB 010067 assessed as inhibition zone at 5 mg/ml after 24 hrs; conditions: RCMB 010067, 24 h, read-out: IZ; in short: as §2
[12] = system: Aspergillus fumigatus; assay: Antifungal activity against Aspergillus fumigatus RCMB 02568 assessed as inhibition zone at 5 mg/ml after 48 hrs; conditions: RCMB 02568, 48 h, read-out: IZ
In short: (§3)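 Disk diffusion on nutrient agar seeded with 10^4 CFU/mL fungus. Sterile filter-paper disks carried 100 µL of a 5 mg/mL DMF solution, and DMF alone served as control. Plates were incubated at 25 °C for 48 h. Mean inhibition zone in mm ± SD was read beyond the 6 mm diameter, in triplicate.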

[13] = system: Streptococcus pneumoniae; assay: Antimicrobial activity against Streptococcus pneumoniae RCMB 010010 assessed as absence of turbidity after 24 hrs; conditions: RCMB 010010, 24 h; in short: as §1
[14] = system: Geotrichum candidum; assay: Antifungal activity against Geotrichum candidum RCMB 05097 assessed as inhibition zone at 5 mg/ml after 48 hrs; conditions: RCMB 05097, 48 h, read-out: IZ; in short: as §3
[15] = system: Syncephalastrum racemosum; assay: Antifungal activity against Syncephalastrum racemosum RCMB 05922 assessed as absence of turbidity after 48 hrs; conditions: RCMB 05922, 48 h
[16] = system: Staphylococcus epidermidis; assay: Antimicrobial activity against Staphylococcus epidermidis RCMB 010024 assessed as inhibition zone at 5 mg/ml after 24 hrs; conditions: RCMB 010024, 24 h, read-out: IZ; in short: as §2
[17] = system: Geotrichum candidum; assay: Antifungal activity against Geotrichum candidum RCMB 05097 assessed as absence of turbidity after 48 hrs; conditions: RCMB 05097, 48 h
In short: as §1, with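 “Sabouraud liquid medium.” for “Müller–Hinton broth.”, “Fungal” for “Bacterial”, “10^4” for “10^6”, “25” for “37”, “48” for “24”, “included.” for “included. Only compounds giving zones >10 mm were tested.”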

[18] = system: Escherichia coli; assay: Antimicrobial activity against Escherichia coli RCMB 010052 assessed as inhibition zone at 5 mg/ml after 24 hrs; conditions: RCMB 010052, 24 h, read-out: IZ; in short: as §2

Compound	zone of inhibition at 5000 µg/mL [6] [mm]	zone of inhibition at 5000 µg/mL [7] [mm]	MIC [8] [µg/mL]	MIC [9] [µg/mL]	MIC ([1]; RCMB 010093, 24 h) [µg/mL]	MIC [10] [µg/mL]	zone of inhibition at 5000 µg/mL [11] [mm]	zone of inhibition at 5000 µg/mL [12] [mm]	MIC [13] [µg/mL]	zone of inhibition at 5000 µg/mL [14] [mm]	MIC ([2]; RCMB 010052, 24 h) [µg/mL]	MIC [15] [µg/mL]	zone of inhibition at 5000 µg/mL [16] [mm]	zone of inhibition at 5000 µg/mL [5] [mm]	MIC [17] [µg/mL]	zone of inhibition at 5000 µg/mL [18] [mm]	MIC ([3]; RCMB 010085, 24 h) [µg/mL]	zone of inhibition at 5000 µg/mL [4] [mm]	also measured
GENTAMICIN																			MIC [1]: 0.03 µg/mL; MIC [2]: 1.95 µg/mL; MIC [3]: 0.24 µg/mL; inhibition zone (IZ) [4]: 23.4 mm; inhibition zone (IZ) [5]: 26.3 mm
C=CCNc1sc(C(C)=O)c(N)c1C(=O)Nc1ccc(S(=O)(=O)Nc2onc(C)c2C)cc1	21.1	20.6	3.9 (≈ 7.97 µM)	0.12 (≈ 0.245 µM)	3.9 (≈ 7.97 µM)	0.98 (≈ 2 µM)	23.7	20.6	0.98 (≈ 2 µM)	21.9	7.81 (≈ 16 µM)	0.98 (≈ 2 µM)	19.3	18.9	0.49 (≈ 1 µM)	18.3			MIC [3]: inactive; Activity [4]: inactive
Cc1noc(NS(=O)(=O)c2ccc(-n3c(S)c(C#N)c(-c4cccnc4)c(C#N)c3=O)cc2)c1C	19.2	21.3	1.95 (≈ 3.86 µM)	0.24 (≈ 0.476 µM)	0.98 (≈ 1.94 µM)	0.98 (≈ 1.94 µM)	22.6	21.2	0.98 (≈ 1.94 µM)	22	3.9 (≈ 7.73 µM)	3.9 (≈ 7.73 µM)	20	21	0.49 (≈ 0.971 µM)	19.2	7.81 (≈ 15.5 µM)	17.6	
Cc1noc(NS(=O)(=O)c2ccc(NC(=O)c3cn[nH]c3N)cc2)c1C	17.2	17.8	31.2 (≈ 83 µM)	7.81 (≈ 20.7 µM)	125 (≈ 332 µM)	7.81 (≈ 20.7 µM)	18	18.6	7.81 (≈ 20.7 µM)	18.9	125 (≈ 332 µM)	15.6 (≈ 41.5 µM)	16.1	14.6	7.81 (≈ 20.7 µM)	13	500 (≈ 1330 µM)	11	
CCOc1ccc(N/N=C(\C#N)C(=O)Nc2ccc(S(=O)(=O)Nc3onc(C)c3C)cc2)cc1	18.6	19.6	7.81 (≈ 16.2 µM)	1.95 (≈ 4.04 µM)	31.2 (≈ 64.8 µM)	3.9 (≈ 8.08 µM)	20	19.3	1.95 (≈ 4.04 µM)	21.4	31.2 (≈ 64.8 µM)	3.9 (≈ 8.08 µM)	17.6	16.3	0.98 (≈ 2.03 µM)	15.9			
CC1(C)S[C@@H]2[C@H](NC(=O)[C@H](N)c3ccccc3)C(=O)N2[C@H]1C(=O)O [AMPICILLIN]		23.8	0.06 (≈ 0.172 µM)	0.24 (≈ 0.687 µM)			32.4		0.12 (≈ 0.343 µM)				25.4						
Cc1noc(NS(=O)(=O)c2ccc(NC(=O)/C(C#N)=C/c3ccc(Cl)cc3)cc2)c1C	21.6	20.3	0.49 (≈ 1.07 µM)	0.03 (≈ 0.0657 µM)	0.06 (≈ 0.131 µM)	0.98 (≈ 2.14 µM)	25.6	20.3	0.98 (≈ 2.14 µM)	24.6	0.49 (≈ 1.07 µM)	0.98 (≈ 2.14 µM)	22.3	23.9	0.12 (≈ 0.263 µM)	22.1	3.9 (≈ 8.54 µM)	19.2	
